We go through six compounds from paper PMC3891043 (Canadian journal of chemistry, 2011).

Data set [1] can be described thus: Photolysis quantum yields. The data set is classed as physicochemical. To be noted: for Φdis, disappearance quantum yield (pHP diethyl phosphates): λ = 300 nm, 50% aq CH3CN. In a few lines: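 Caged compound (1–9 mmol/L) plus internal standard (caffeine or 4-acetamidophenol) in water, buffer or solvent, in a quartz tube. Irradiated in a Rayonet carousel (two 15 W, 3000 Å Hg lamps), with ferrioxalate actinometry. Aliquots taken every 30 s up to 5 min, diluted and run on C18 LC-MS (water/methanol gradient with ammonium formate/formic acid), three injections each. Quantitation used calibration curves; Φ = concentration change / photons absorbed. 1H NMR in D2O confirmed products.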

Data set [2] can be described thus: Stability to aqueous hydrolysis. The data set is classed as physicochemical. To be noted: compared with other pHP phosphates.
The nature of data set [3]: Stern-Volmer quenching with sorbate. The data set is classed as physicochemical. To be noted: unbuffered 18 MΩ Ultrapure H2O; from KSV with kq assumed kdiff ~ 7.2 × 10^9 s^−1. In a few lines:
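pHP GABA (0.001–0.01 mol/L) was diluted with potassium sorbate quencher (0–0.1 mol/L) and photolysed under the quantum-yield conditions (Rayonet, 3000 Å, LC-MS quantitation of GABA release). KSV came from Φ0/Φ vs [Q]. Triplet lifetime was obtained from KSV, taking kq as the diffusion rate in water.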

For data set [4] the following is noted: λ = 300 nm, reported earlier, for comparison, cited from earlier work.
[5] abbreviates: 300 nm, pH 5.0, ammonium acetate (0.01 mol/L), buffered CH3CN–H2O.
[6] abbreviates: unbuffered 18 MΩ Ultrapure H2O, conversion <2%.
Where [7] appears, read: unbuffered CH3CN–H2O (1:1), conversion <2%.

Consider `CCOP(=O)(OCC)OCC(=O)c1c(OC)cc(O)cc1OC` [Compound 31, Diethyl (2-(4-hydroxy-2,6-dimethoxyphenyl)-2-oxoethyl) phosphate], for which the “Φdis, disappearance quantum yield (pHP diethyl phosphates)” value in data set [1] came out at 0.69. Besides, in data set [2], the “Stability to aqueous hydrolysis (qualitative)” value was “less stable to aqueous hydrolysis”.

Regarding `CCOP(=O)(OCC)OCC(=O)c1ccc(O)cc1OC` [Compound 30, Diethyl (2-(4-hydroxy-2-methoxyphenyl)-2-oxoethyl) phosphate], the “Φdis, disappearance quantum yield (pHP diethyl phosphates)” value in data set [1] was found to be 0.59. The “Stability to aqueous hydrolysis (qualitative)” value in data set [2] is “less stable to aqueous hydrolysis”.

In the case of `NCCCC(=O)OCC(=O)c1ccc(O)c(F)c1.O=C(O)C(F)(F)F` [Compound 16, 4-(2-(3-Fluoro-4-hydroxyphenyl)-2-oxoethoxy)-4-oxobutan-1-aminium-2,2,2-trifluoroacetate], in data set [1] (setting [5]), the “Φapp, quantum yield for the appearance of GABA” value (“Φapp, quantum yield … of GABA” for short) is reported as 0.14; the “Φapp, quantum yield for the appearance of rearranged acid” value (from here on “Φapp … of rearranged acid”) was 0.14; the “Φdis, quantum yield for the disappearance of pHP GABA” value (“Φdis, quantum yield” for short) was determined as 0.15. Besides, in data set [1] (setting [6]), the “Φapp, quantum yield … of GABA” value was determined as 0.15; the “Φapp … of rearranged acid” value amounted to 0.15; the “Φdis, quantum yield” value was 0.16. Moreover, the “τ^3, triplet lifetime” value in data set [3] was 3.23 10^−9s.

With `N#Cc1cc(C(=O)COC(=O)CCCN)ccc1O.O=C(O)C(F)(F)F` [Compound 13, 4-(2-(3-Cyano-4-hydroxyphenyl)-2-oxoethoxy)-4-oxobutan-1-aminium-2,2,2-trifluoroacetate], in data set [1] (setting [5]), the “Φapp, quantum yield … of GABA” value was 0.13; the “Φapp … of rearranged acid” value is given as 0.19; the “Φdis, quantum yield” value came out at 0.21. In data set [1] (setting [7]), the “Φapp, quantum yield … of GABA” value is 0.35; the “Φapp … of rearranged acid” value was found to be 0.39; the “Φdis, quantum yield” value was 0.42. Moreover, the “τ^3, triplet lifetime” value in data set [3] is 40.5 10^−9s.

With `CC(=O)OCC(=O)c1ccc(O)cc1` [Compound 24, 2-(4-Hydroxyphenyl)-2-oxoethyl acetate], the “Φdis, disappearance quantum yield (parent pHP acetate)” value in data set [4] (20% aq CH3CN or DMSO) is reported as 0.30.

In the case of `CCOP(=O)(OCC)OCC(=O)c1ccc(O)cc1` [Compound 27, Diethyl (2-(4-hydroxyphenyl)-2-oxoethyl) phosphate], the “Φdis, disappearance quantum yield (parent pHP diethyl phosphate)” value in data set [4] (50% aq CH3CN) was 0.40.
